Measurements collected from several papers.
Compare with care: the assays were run in different laboratories.
PPO3: PPO3 (Agaricus bisporus, UniProt C7FF04)
HDAC2: Histone deacetylase 2 (HDAC2, Homo sapiens, UniProt Q92769)
HTR2A: 5-hydroxytryptamine receptor 2A (HTR2A, Homo sapiens, UniProt P28223)

SMILES	target	effect on	mode	technique	IC50 [µM]
Nc1nc(-c2ccc(I)cc2)cc(-c2ccc(-c3cc(-c4ccc(I)cc4)nc(N)n3)cc2)n1	PPO3	enzyme activity	inhibitor	absorbance	30.6
Nc1ccccc1NC(=O)c1ccc(CNc2ccc(NC3=C(Cl)C(=O)c4cccnc4C3=O)cc2)cc1	HDAC2	enzyme activity	inhibitor	–	0.415
O=C(NO)c1cncc(OS(=O)(=O)Oc2ccc3ccccc3c2)c1	HDAC2	enzyme activity	inhibitor	fluorescence	1.46
Nc1ccc(-c2cc(-c3ccc(-c4cc(-c5ccc(N)cc5)nc(N)n4)cc3)nc(N)n2)cc1	PPO3	enzyme activity	inhibitor	absorbance	12.4
CC(C)C(N)CCN(C)C(=O)C(=O)Nc1cc2ccccc2cc1Cl (stereo not drawn)	HTR2A	calcium signal	antagonist	–	15.7
O=C(/C=C/c1cccc(OS(=O)(=O)Oc2ccc(C(F)(F)F)cc2)c1)NO	HDAC2	enzyme activity	inhibitor	fluorescence	0.45
C=CCNC(=O)C(C)N1CCCC(c2ccc(O)cc2)C1 (stereo not drawn)	HTR2A	calcium signal	antagonist	–	15.8
C#Cc1ccc2c(=O)[nH]nc(Cc3ccc(F)c(C(=O)N4CCN(C(=O)C=C)CC4)c3)c2c1	Poly [ADP-ribose] polymerase 1 (PARP1, Homo sapiens, UniProt P09874)	enzyme activity	inhibitor	–	0.85
CCN(Cc1cc(Br)ccc1O)C(=O)C(N)Cc1ccco1 (stereo not drawn)	HTR2A	calcium signal	antagonist	–	27
CCc1c(C)nc(-c2ccc(Cl)s2)nc1Nc1ccc(CC(=O)O)cc1	3',5'-cyclic-AMP phosphodiesterase 4A (PDE4A, Homo sapiens, UniProt P27815)	enzyme activity	inhibitor	FP	~3.7
Nc1nc(-c2ccccc2)cc(-c2ccc(-c3cc(-c4ccccc4)nc(N)n3)cc2)n1	PPO3	enzyme activity	inhibitor	absorbance	86.7
CN(C(=O)c1cn[nH]n1)C1CCN(CCc2cccc(Cl)c2Cl)C1 (stereo not drawn)	HTR2A	calcium signal	antagonist	–	0.907
